The target of the test is Transthyretin (Homo sapiens) (UniProt P02766). As to the kind of experiment: Inhibition of transthyretin (unknown origin) aggregation at 2 mol equiv measured at 36 hrs by congo red assay relative to control. The essentials: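 TTR aggregation was induced at pH 4.5 with or without the test agent. Aggregation was scored by Congo red at its peak, 36 h. Thioflavin T was not usable because dissolved, filtered TTR gives high background fluorescence.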

Bounds are passed on as bounds.

In general, inhibition refers to the percentage by which the read-out fell short of the control. Take `O=C(O)c1cc(-c2ccc(F)cc2F)ccc1O`: the inhibition was over 90%.

Values taken from ChEMBL document CHEMBL2429806, “Designed Trpzip-3 β-Hairpin Inhibits Amyloid Formation in Two Different Amyloid Systems” (ACS Med Chem Lett, 2013).
